{"source": "ChEMBL document CHEMBL3526032", "about": "“Ablation of both organic cation transporter (OCT)1 and OCT2 alters metformin pharmacokinetics but has no effect on tissue drug exposure and pharmacodynamics” (Drug Metab Dispos, 2012)", "key": {"[1]": {"tested_on": "OCT2 over OCT1", "assay": "Selectivity for OCT2 (unknown origin) over OCT1 (unknown origin)", "assay_type": "ADME", "settings": "human"}, "[2]": {"tested_on": "Mus musculus", "assay": "Antidiabetic activity in Oct1/Oct2-knockout FVB mouse assessed as blood glucose AUC level at 300 mg/kg, po by oral glucose tolerance test relative to control", "assay_type": "functional", "procedure,_shortened": "(§1)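 Male FVB mice, wild type or Oct1/2-knockout, fasted 16 h. Day 1: oral vehicle (1% hydroxyethyl cellulose/0.25% polysorbate-80/0.05% antifoam) given at -30 min. Day 8: oral metformin 10-300 mg/kg instead. At 0 min, oral glucose 2.5 g/kg.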"}, "[3]": {"tested_on": "Mus musculus", "assay": "Antidiabetic activity in wild type FVB mouse assessed as half-maximal efficacious AUC at 300 mg/kg, po by oral glucose tolerance test relative to control", "assay_type": "functional, organism-based", "design": "dose 300 mg/kg"}, "[4]": {"tested_on": "Mus musculus", "assay": "Antidiabetic activity in po dosed Oct1/Oct2-knockout FVB mouse assessed as reduction in blood glucose level by oral glucose tolerance test relative to control", "assay_type": "functional", "procedure,_shortened": "as §1"}, "[5]": {"tested_on": "Mus musculus", "assay": "Antidiabetic activity in wild type FVB mouse assessed as plasma insulin level at 300 mg/kg, po by oral glucose tolerance test", "assay_type": "functional, organism-based", "design": "dose 300 mg/kg", "procedure,_shortened": "(§2)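 Plasma insulin measured by immunoassay at 0, 30, 60, 90 and 120 min during an oral glucose tolerance test (2.5 g/kg) in 16-h fasted male FVB wild-type or Oct1/2-knockout mice. Oral vehicle or metformin (10-300 mg/kg) given 30 min before glucose.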"}, "[6]": {"tested_on": "Mus musculus", "assay": "Antidiabetic activity in Oct1/Oct2-knockout FVB mouse assessed as reduction in blood glucose level at 300 mg/kg, po by oral glucose tolerance test relative to control", "assay_type": "functional, organism-based", "design": "dose 300 mg/kg", "procedure,_shortened": "as §1"}, "[7]": {"tested_on": "Mus musculus", "assay": "Antidiabetic activity in wild type FVB mouse assessed as reduction in blood glucose level at 300 mg/kg, po by oral glucose tolerance test relative to control", "assay_type": "functional, organism-based", "design": "dose 300 mg/kg", "procedure,_shortened": "as §1"}, "[8]": {"tested_on": "Mus musculus", "assay": "Antidiabetic activity in Oct1/Oct2-knockout FVB mouse assessed as plasma insulin level at 300 mg/kg, po by oral glucose tolerance test", "assay_type": "functional, organism-based", "design": "dose 300 mg/kg", "procedure,_shortened": "as §2"}, "[9]": {"tested_on": "Mus musculus", "assay": "Antidiabetic activity in Oct1/Oct2-knockout FVB mouse assessed as half-maximal efficacious AUC at 300 mg/kg, po by oral glucose tolerance test relative to control", "assay_type": "functional, organism-based", "design": "dose 300 mg/kg"}, "[10]": {"tested_on": "Mus musculus", "assay": "Antidiabetic activity in po dosed wild type FVB mouse assessed as reduction in blood glucose level by oral glucose tolerance test relative to control", "assay_type": "functional", "procedure,_shortened": "as §1"}, "[11]": {"tested_on": "Mus musculus", "assay": "Antidiabetic activity in wild type FVB mouse assessed as blood glucose AUC level at 300 mg/kg, po by oral glucose tolerance test relative to control", "assay_type": "functional", "procedure,_shortened": "as §1"}, "[12]": {"tested_on": "Mus musculus", "assay": "Antidiabetic activity in Oct1/Oct2-knockout FVB mouse assessed as reduction in blood glucose level at 10 mg/kg, po by oral glucose tolerance test", "assay_type": "functional, organism-based", "design": "dose 10 mg/kg", "procedure,_shortened": "as §1"}, "[13]": {"tested_on": "Mus musculus", "assay": "Antidiabetic activity in wild type FVB mouse assessed as reduction in blood glucose level at 10 mg/kg, po by oral glucose tolerance test", "assay_type": "functional, organism-based", "design": "dose 10 mg/kg", "procedure,_shortened": "as §1"}, "[14]": {"assay": "Clearance in wild type FVB mouse at 10 mg/kg, iv", "settings": "in vivo"}, "[15]": {"assay": "in vivo", "settings": "FVB, mouse, plasma, iv, 10 mg/kg"}, "[16]": {"assay": "Drug recovery in wild type FVB mouse urine assessed as corrected compound recovery by measuring nominal to observerd glomerular filtration rate ratio at 10 mg/kg, iv"}, "[17]": {"assay": "in vivo", "settings": "FVB, mouse, plasma, iv, 10 mg/kg", "remark": "listed apart in the source"}, "[18]": {"assay": "in vivo", "settings": "FVB, mouse, iv, 10 mg/kg"}, "[19]": {"assay": "in vivo", "settings": "FVB, mouse, plasma, iv, 10 mg/kg", "remark": "listed apart in the source"}, "[20]": {"assay": "Drug recovery in Oct1/Oct2-knockout FVB mouse urine assessed as corrected compound recovery by measuring nominal to observerd glomerular filtration rate ratio at 10 mg/kg, iv"}, "[21]": {"assay": "Initial plasma concentration in Oct1/Oct2-knockout FVB mouse at 10 mg/kg, iv"}, "[22]": {"assay": "Drug excretion in Oct1/Oct2-knockout FVB mouse urine at 10 mg/kg, iv after 2 hrs"}, "[23]": {"assay": "Drug excretion in wild type FVB mouse urine at 10 mg/kg, iv after 2 hrs"}, "[24]": {"assay": "in vivo", "settings": "FVB, mouse, plasma, iv, 10 mg/kg", "remark": "listed apart in the source"}, "[25]": {"assay": "Clearance in Oct1/Oct2-knockout FVB mouse at 10 mg/kg, iv", "settings": "in vivo"}, "[26]": {"assay": "Volume of distribution at steady state in Oct1/Oct2-knockout FVB mouse at 10 mg/kg, iv", "settings": "in vivo"}, "[27]": {"assay": "in vivo", "settings": "FVB, mouse, iv, 10 mg/kg", "remark": "listed apart in the source"}, "[28]": {"assay": "Volume of distribution at steady state in wild type FVB mouse at 10 mg/kg, iv", "settings": "in vivo"}, "[29]": {"assay": "Initial plasma concentration in wild type FVB mouse at 10 mg/kg, iv"}}, "note": "The source made the active and inactive calls. The rule behind the calls is not given here.", "data": [{"smiles": "CC(N)Cc1ccccc1", "note": "(stereo not given) [AMPHETAMINE]", "values": [{"measurement": "selectivity ratio", "setting": "[1]", "value": 20}]}, {"smiles": "CN(C)C(=N)NC(=N)N.Cl", "note": "[METFORMIN HYDROCHLORIDE]", "values": [{"measurement": "Activity", "setting": "[2]", "value": 42, "unit": "%"}, {"measurement": "AUC", "setting": "[3]", "value": 26000, "unit": "ng·h/mL"}, {"measurement": "ED50", "setting": "[4]", "value": 151, "unit": "mg/kg"}, {"measurement": "Activity", "setting": "[5]", "value": "Active"}, {"measurement": "Activity", "setting": "[6]", "value": "Active"}, {"measurement": "Activity", "setting": "[7]", "value": "Active"}, {"measurement": "Activity", "setting": "[8]", "value": "Active"}, {"measurement": "AUC", "setting": "[9]", "value": 70000, "unit": "ng·h/mL"}, {"measurement": "ED50", "setting": "[10]", "value": 110, "unit": "mg/kg"}, {"measurement": "Activity", "setting": "[11]", "value": 39, "unit": "%"}, {"measurement": "Activity", "setting": "[12]", "value": "inactive"}, {"measurement": "Activity", "setting": "[13]", "value": "inactive"}]}, {"smiles": "CC[N+](CC)(CC)CC", "note": "[TETRYLAMMONIUM]", "values": [{"measurement": "clearance", "setting": "[14]", "value": 58.7, "unit": "mL/min/kg"}, {"measurement": "AUC(0-inf)", "setting": "[15]", "value": 2840, "unit": "ng·h/mL"}, {"measurement": "dose excreted", "setting": "[16]", "value": 95, "unit": "%"}, {"measurement": "AUC(0-inf)", "setting": "[17]", "value": 9840, "unit": "ng·h/mL"}, {"measurement": "half-life", "setting": "[18]", "value": 18.6, "unit": "min"}, {"measurement": "AUC(0-t)", "setting": "[19]", "value": 9100, "unit": "ng·h/mL"}, {"measurement": "dose excreted", "setting": "[20]", "value": 62, "unit": "%"}, {"measurement": "C0", "setting": "[21]", "value": 67400, "unit": "ng/mL"}, {"measurement": "dose excreted at 2 h", "setting": "[22]", "value": 30, "unit": "%"}, {"measurement": "dose excreted at 2 h", "setting": "[23]", "value": 35, "unit": "%"}, {"measurement": "AUC(0-t)", "setting": "[24]", "value": 2410, "unit": "ng·h/mL"}, {"measurement": "clearance", "setting": "[25]", "value": 16.9, "unit": "mL/min/kg"}, {"measurement": "Vd", "setting": "[26]", "value": 0.318, "unit": "L/kg"}, {"measurement": "half-life", "setting": "[27]", "value": 12, "unit": "min"}, {"measurement": "Vd", "setting": "[28]", "value": 1.52, "unit": "L/kg"}, {"measurement": "C0", "setting": "[29]", "value": 22700, "unit": "ng/mL"}]}, {"smiles": "NC12CC3CC(CC(C3)C1)C2", "note": "[AMANTADINE]", "values": [{"measurement": "selectivity ratio", "setting": "[1]", "value": 20}]}]}
